Measured values as given in ChEMBL document CHEMBL1134437, “Synthesis and biological evaluation of novel pyrazoles and indazoles as activators of the nitric oxide receptor, soluble guanylate cyclase” (J Med Chem, 2001).

Assays:
Homo sapiens [1] = organism: Homo sapiens; test: Concentration required to inhibit collagen-induced platelet aggregation by 50%; type: functional
Method in brief: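 Washed human platelets, prepared from citrated blood with PGI2 and normalized to 250 000 cells/µL in calcium-free Tyrode's buffer pH 7.4. Compound (DMSO ≤0.1% final) added 1 min before an EC50 dose of collagen. Light-transmittance aggregometry at 37 °C, response read 3 min after collagen and normalized to collagen control. IC50 from dose-response curves, mean ± SEM, at least 2 experiments.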

[2] = (§1) Bovine sGC stimulation measured as relative enzyme activity (percentage of DEA/NO response for the compound to compound 3); type: functional
Method in brief: (§2)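 Baculovirus-expressed bovine sGC from Sf21 cells, partially purified on Mono-Q. Compound at 1 µM single concentration in Tris buffer pH 7.4 with 5 mM MgCl2, IBMX and GTP; sGC submaximally stimulated with 300 nM DEA/NO, 10 min at room temperature. cGMP by competitive enzyme immunoassay, duplicate, at least n = 2; expressed as % of DEA/NO response, then ratio to benzydamine.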

[3] = (§3) Compound was evaluated for pharmacokinetic parameter was determined after oral dosing of 2 mg/kg in rat; type: ADME, organism-based; design: dose 2 mg/kg, route oral; conditions: in vivo
Method in brief: (§4)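 Male Sprague-Dawley rats, cassette-dosed at 2 mg/kg in PBS orally (iv arm also run). Serum extracted into diethyl ether and analysed by reversed-phase C18 HPLC.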

Rattus norvegicus [4] = test: as §3; type: ADME, organism-based; design: dose 2 mg/kg, route oral; conditions: in vivo; method in brief: as §4
[5] = Activation of bovine sGC Enzyme (soluble Guanylate Cyclase) in Sf21 cells infected with baculo virus in the presence of 30 nM of PAPA/NO; type: cell-based
Method in brief: (§5)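 Bovine sGC expressed in Sf21 cells (baculovirus, 2.5 µg/mL hemin, 27 °C, 48 h), partially purified by Mono-Q anion exchange. Reaction in Tris buffer pH 7.4 with 5 mM MgCl2, 120 µg/mL enzyme, IBMX and GTP, stimulated by 30 nM PAPA/NO, room temperature, 10 min. cGMP read by competitive enzyme immunoassay. EC50 from nonlinear regression, mean ± SEM of at least 3 independent experiments.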

[6] = Bioavailability in rat after (dose 2 mg/kg p.o.); type: ADME, organism-based; conditions: in vivo, po; method in brief: as §4
Homo sapiens [7] = organism: Homo sapiens; test: Percent inhibition of collagen-induced platelet aggregation at 100 uM concentration; type: functional
Rattus norvegicus [8] = test: Area under curve (AUC) was determined after oral dosing of 5 mg/kg in rat; type: ADME, organism-based; design: dose 5 mg/kg, route oral; conditions: in vivo
Method in brief: (§6)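 Male Sprague-Dawley rats given 5 mg/kg in PBS orally (iv arm also run). Blood taken predose and at 0.5, 1, 2, 3, 4, 6, 10 and 24 h after oral dosing. Serum extracted into diethyl ether and analysed by reversed-phase C18 HPLC.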

Homo sapiens [9] = organism: Homo sapiens; test: Percent inhibition of collagen-induced platelet aggregation by 50% at a concentration of 100 uM; type: functional
[10] = Activation of sGC Enzyme (soluble Guanylate Cyclase) in Sf21 cells infected with baculo virus in the presence of 30 nM of PAPA/NO; type: functional, cell-based; method in brief: as §5
Homo sapiens [11] = organism: Homo sapiens; test: Percent inhibition of collagen-induced platelet aggregation at 50 uM concentration; type: functional
[12] = as §1; method in brief: as §2
[13] = Bioavailability in rat after (dose 5 mg/kg p.o.); type: ADME, organism-based; conditions: in vivo, po; method in brief: as §6
[14] = Cmax was determined after oral dosing of 5 mg/kg in rat; type: ADME, organism-based; design: dose 5 mg/kg, route oral; conditions: in vivo; method in brief: as §6

Compound	REA [2]	also measured
COc1cc(-c2cc(OCCCN(C)C)[nH]n2)cc(OC)c1OC	1.1	IC50 (Homo sapiens [1]): 41.1 µM
CN(C)CCCOc1cc(-c2ccccc2)n(Cc2ccccc2)n1	1.08	Cmax [3]: 3.1 ng/mL; AUC (Rattus norvegicus [4]): 15.5 ng·h/mL; EC50 [5]: 0.44 µM; IC50 (Homo sapiens [1]): 2.37 µM; bioavailability [6]: 2%
CN(C)CCCCOc1nn(Cc2ccccc2)c2ccccc12	0.79	IC50 (Homo sapiens [1]): 7.62 µM
c1ccc(-c2cc(OCCCN3CCCC3)n[nH]2)cc1	0.85	–
Nc1ncccc1COc1cc(-c2ccccc2)[nH]n1	0.69	–
CN(C)CCCNc1cc(-c2ccccc2)[nH]n1	0.66	–
Nc1cc(COc2cc(-c3ccccc3)[nH]n2)ccn1	0.53	–
CN(C)CCCOc1cc(C(=O)NCc2ccccc2)n(Cc2ccccc2)n1	1.22	inhibition at 100 µM (Homo sapiens [7]): 25%
CN(C)CCCOc1cc(C(=O)N(C)C)n(Cc2ccccc2)n1	0.93	inhibition at 100 µM (Homo sapiens [7]): 4%
CN(C)CCCOc1nn(-c2ccccc2)c2ccccc12	1.16	Cmax [3]: 3.2 ng/mL; AUC (Rattus norvegicus [4]): 7.9 ng·h/mL; IC50 (Homo sapiens [1]): 2.46 µM; bioavailability [6]: 2%
CN1CCCC(COc2cc(-c3ccccc3)[nH]n2)C1 (centres undefined)	0.61	–
CN(C)CCCOc1nn(C(=O)N(C)C)c2ccccc12	0.78	–
COc1ccc(NC(=O)c2cc(OCCCN(C)C)nn2Cc2ccccc2)cc1	1.1	EC50 [5]: 5.49 µM; AUC (Rattus norvegicus [8]): 61.1 ng·h/mL
CN(C)CCCOc1ccn(Cc2ccccc2)n1	0.73	–
CN(C)CCCOc1nn(CCCN(C)C)c2ccccc12	0.79	–
CN(C)CCCOc1[nH]ncc1-c1ccccc1	1.17	IC50 (Homo sapiens [1]): 12 µM
CCN(CC)CCCOc1cc(-c2ccccc2)[nH]n1	0.42	–
CN(C)CCCOc1cc(-c2ccccc2)nn1Cc1ccccc1	0.72	–
CN(C)CCCOc1cc(C(=O)N2CCOCC2)n(Cc2ccccc2)n1	0.84	inhibition at 100 µM (Homo sapiens [7]): 90%
CN(C)CCCOc1ccn(-c2ccccc2)n1	0.71	inhibition at 100 µM (Homo sapiens [9]): 3%
CN(C)CCCCc1cc(-c2ccccc2)[nH]n1	0.68	–

Compound	REA [2]	also measured
CN(C)CCCOc1nn(Cc2ccccc2)c2ccccc12 [BENZYDAMINE]	1	EC50 [5]: 1.02 µM; IC50 (Homo sapiens [1]): 6.67 µM
CN(C)CCCOc1cc(C(F)(F)F)[nH]n1	1.13	inhibition at 100 µM (Homo sapiens [7]): 8%
OCc1ccc(-c2nn(Cc3ccccc3)c3ccccc23)o1	–	EC50 [10]: 4.11 µM
CN(C)CCCOc1cc(-c2ccccc2)[nH]n1	1.49	inhibition at 100 µM (Homo sapiens [7]): 19%; EC50 [5]: 0.72 µM
CN(C)CCCOc1nn(CCc2ccccc2)c2ccccc12	0.84	–
CN(C)CCCOc1cc(Cc2ccccc2)n[nH]1	1.54	EC50 [5]: 0.165 µM; IC50 (Homo sapiens [1]): 49.2 µM
CNC(=O)c1cc(OCCCN(C)C)nn1Cc1ccccc1	0.95	–
CN(C)CCCOc1cc(-c2ccncc2)[nH]n1	1.15	inhibition at 100 µM (Homo sapiens [7]): 0%
CC(=O)n1nc(OCCCN(C)C)c2ccccc21	0.82	–
CN(C)CCCOc1nn(C(=O)c2ccccc2)c2ccccc12	1.04	IC50 (Homo sapiens [1]): 8.57 µM
CCCN(CCC)C(=O)c1cc(OCCCN(C)C)nn1Cc1ccccc1	1.22	inhibition at 100 µM (Homo sapiens [7]): 35%
CC(COc1nn(Cc2ccccc2)c2ccccc12)CN(C)C (centres undefined)	0.62	IC50 (Homo sapiens [1]): 4.18 µM
CN(C)CCCCCOc1nn(Cc2ccccc2)c2ccccc12	0.56	–
CN(C)CCOc1nn(Cc2ccccc2)c2ccccc12	0.33	–
CC(C)n1nc(OCCCN(C)C)c2ccccc21	0.66	–
CN(C)CCCOc1cc(C(=O)O)n(Cc2ccccc2)n1	1.01	–
CN(C)CCCOc1cc(-c2ccoc2)[nH]n1	1.31	IC50 (Homo sapiens [1]): 99 µM
CN(C)CCCOc1nn(S(C)(=O)=O)c2ccccc12	1.07	IC50 (Homo sapiens [1]): 21.6 µM
CN(C)CCCOc1[nH]nc2ccccc12	–	inhibition at 50 µM (Homo sapiens [11]): 50%; REA [12]: 1.93
CN(C)CCCOc1cc(-c2ccccc2)n(-c2ccccc2)n1	1.28	bioavailability [13]: < 2%; Cmax [14]: 1.4 ng/mL; EC50 [5]: 0.58 µM; AUC (Rattus norvegicus [8]): 3.3 ng·h/mL; IC50 (Homo sapiens [1]): 2.84 µM
NCCCOc1nn(Cc2ccccc2)c2ccccc12	0.48	–
